Data from ChEMBL document CHEMBL5653631, “A Potent and Selective ULK1 Inhibitor Suppresses Autophagy and Sensitizes Cancer Cells to Nutrient Stress” (iScience, 2018).
One block for each molecule: values may come before it.

Assays:
[1] = molecular target: T1, Discoidin domain-containing receptor 2 (Homo sapiens) (UniProt Q16832); assay: Inhibition of human recombinant DDR2 at 500 nM in presence of ATP by radiometric assay relative to control
T1 sequence (whole entry): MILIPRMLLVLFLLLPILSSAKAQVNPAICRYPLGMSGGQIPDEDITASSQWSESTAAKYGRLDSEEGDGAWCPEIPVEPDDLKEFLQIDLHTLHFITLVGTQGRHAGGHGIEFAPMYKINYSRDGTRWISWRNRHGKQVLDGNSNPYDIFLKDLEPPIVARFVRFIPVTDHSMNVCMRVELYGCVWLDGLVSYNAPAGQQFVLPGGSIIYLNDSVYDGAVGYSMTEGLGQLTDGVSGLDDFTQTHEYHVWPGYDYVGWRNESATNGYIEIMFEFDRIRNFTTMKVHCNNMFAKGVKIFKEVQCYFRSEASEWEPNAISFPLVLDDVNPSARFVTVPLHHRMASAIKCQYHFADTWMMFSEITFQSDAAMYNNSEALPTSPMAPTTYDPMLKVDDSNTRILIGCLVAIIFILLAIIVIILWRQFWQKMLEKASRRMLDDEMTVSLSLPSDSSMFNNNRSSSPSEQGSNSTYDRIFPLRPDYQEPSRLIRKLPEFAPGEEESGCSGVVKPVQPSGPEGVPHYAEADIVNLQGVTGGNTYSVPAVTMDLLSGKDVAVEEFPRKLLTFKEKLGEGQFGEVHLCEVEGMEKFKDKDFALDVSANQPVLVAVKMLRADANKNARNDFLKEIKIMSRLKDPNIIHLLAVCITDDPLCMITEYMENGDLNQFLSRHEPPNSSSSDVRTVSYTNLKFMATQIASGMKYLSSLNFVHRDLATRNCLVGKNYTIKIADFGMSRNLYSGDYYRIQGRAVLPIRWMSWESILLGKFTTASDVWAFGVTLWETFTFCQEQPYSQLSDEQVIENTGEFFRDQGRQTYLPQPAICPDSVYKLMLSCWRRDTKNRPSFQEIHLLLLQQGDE

[2] = molecular target: Wee1-like protein kinase 2 (Homo sapiens) (UniProt P0C1S8); assay: Inhibition of human recombinant Wee1B at 500 nM in presence of ATP by radiometric assay relative to control
Homo sapiens = species: Homo sapiens; assay: Inhibition of human recombinant p70S6K at 500 nM related to control ULK1
[3] = molecular target: Serine/threonine-protein kinase WNK1 (Homo sapiens) (UniProt Q9H4A3); assay: Inhibition of human recombinant Wnk1 at 500 nM in presence of ATP by radiometric assay relative to control
Sequence of Serine/threonine-protein kinase WNK1 (Homo sapiens) (Q9H4A3 whole entry, looked up, canonical isoform): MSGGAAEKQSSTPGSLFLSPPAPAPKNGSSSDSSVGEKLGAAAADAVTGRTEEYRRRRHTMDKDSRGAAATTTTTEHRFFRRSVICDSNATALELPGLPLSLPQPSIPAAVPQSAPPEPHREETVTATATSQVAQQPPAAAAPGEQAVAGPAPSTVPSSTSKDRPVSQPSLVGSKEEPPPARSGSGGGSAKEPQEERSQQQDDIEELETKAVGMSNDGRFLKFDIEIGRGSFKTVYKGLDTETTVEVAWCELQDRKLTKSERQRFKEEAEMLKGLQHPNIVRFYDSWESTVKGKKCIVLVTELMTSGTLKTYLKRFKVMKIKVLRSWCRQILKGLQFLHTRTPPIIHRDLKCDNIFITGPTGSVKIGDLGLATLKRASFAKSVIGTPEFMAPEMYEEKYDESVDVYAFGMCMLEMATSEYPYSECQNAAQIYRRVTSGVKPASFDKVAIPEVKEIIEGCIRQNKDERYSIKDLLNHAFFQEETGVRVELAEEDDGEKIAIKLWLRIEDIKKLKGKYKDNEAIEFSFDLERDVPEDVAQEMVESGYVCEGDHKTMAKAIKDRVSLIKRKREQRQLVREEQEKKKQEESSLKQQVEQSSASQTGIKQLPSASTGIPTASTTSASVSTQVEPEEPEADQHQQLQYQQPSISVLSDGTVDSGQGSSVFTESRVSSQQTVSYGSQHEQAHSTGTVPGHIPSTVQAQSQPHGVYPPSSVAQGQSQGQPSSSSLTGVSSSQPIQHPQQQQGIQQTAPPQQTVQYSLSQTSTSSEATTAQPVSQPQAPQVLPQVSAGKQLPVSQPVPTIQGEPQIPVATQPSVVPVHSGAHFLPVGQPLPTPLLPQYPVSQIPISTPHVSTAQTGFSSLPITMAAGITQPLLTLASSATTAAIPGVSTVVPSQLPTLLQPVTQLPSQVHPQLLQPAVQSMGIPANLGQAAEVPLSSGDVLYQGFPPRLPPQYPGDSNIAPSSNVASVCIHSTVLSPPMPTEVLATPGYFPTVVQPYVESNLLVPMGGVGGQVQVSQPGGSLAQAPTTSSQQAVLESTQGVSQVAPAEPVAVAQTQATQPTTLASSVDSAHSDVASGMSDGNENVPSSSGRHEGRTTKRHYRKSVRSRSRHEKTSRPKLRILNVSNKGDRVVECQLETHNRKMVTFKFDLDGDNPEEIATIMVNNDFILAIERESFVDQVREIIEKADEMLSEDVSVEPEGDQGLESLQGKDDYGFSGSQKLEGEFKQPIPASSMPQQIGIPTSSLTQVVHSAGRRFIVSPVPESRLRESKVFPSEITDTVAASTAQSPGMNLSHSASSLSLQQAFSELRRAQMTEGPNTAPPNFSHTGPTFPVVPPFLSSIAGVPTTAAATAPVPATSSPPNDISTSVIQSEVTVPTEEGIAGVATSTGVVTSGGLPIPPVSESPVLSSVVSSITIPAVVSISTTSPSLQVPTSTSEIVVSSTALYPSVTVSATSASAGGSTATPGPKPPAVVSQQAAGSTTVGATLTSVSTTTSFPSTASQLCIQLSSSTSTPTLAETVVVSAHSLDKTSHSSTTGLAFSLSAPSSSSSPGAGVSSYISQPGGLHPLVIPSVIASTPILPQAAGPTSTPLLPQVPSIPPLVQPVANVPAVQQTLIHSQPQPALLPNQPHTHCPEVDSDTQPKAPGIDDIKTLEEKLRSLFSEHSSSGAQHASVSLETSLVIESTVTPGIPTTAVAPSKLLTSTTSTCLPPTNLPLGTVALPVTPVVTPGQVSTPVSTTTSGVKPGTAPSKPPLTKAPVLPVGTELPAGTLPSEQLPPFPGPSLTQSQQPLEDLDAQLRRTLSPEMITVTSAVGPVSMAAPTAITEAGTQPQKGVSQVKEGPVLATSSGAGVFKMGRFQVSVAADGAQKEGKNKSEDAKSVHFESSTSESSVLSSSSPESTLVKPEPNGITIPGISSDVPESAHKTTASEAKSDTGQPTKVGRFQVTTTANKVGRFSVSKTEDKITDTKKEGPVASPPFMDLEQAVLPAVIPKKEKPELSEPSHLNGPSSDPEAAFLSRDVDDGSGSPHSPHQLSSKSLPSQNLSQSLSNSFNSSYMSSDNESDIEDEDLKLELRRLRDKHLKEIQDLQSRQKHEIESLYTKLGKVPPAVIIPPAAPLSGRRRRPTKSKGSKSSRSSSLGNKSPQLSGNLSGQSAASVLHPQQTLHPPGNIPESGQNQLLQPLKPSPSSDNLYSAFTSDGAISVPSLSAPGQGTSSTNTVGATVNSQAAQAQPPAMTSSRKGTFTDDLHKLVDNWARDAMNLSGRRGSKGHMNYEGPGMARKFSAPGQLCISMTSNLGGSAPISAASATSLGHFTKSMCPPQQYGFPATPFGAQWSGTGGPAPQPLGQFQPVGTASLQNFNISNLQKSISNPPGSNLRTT

[4] = molecular target: Phosphorylase b kinase gamma catalytic chain, skeletal muscle/heart isoform (Homo sapiens) (UniProt Q16816); assay: Inhibition of human recombinant PHKg1 at 500 nM related to control ULK1
Sequence of Phosphorylase b kinase gamma catalytic chain, skeletal muscle/heart isoform (Homo sapiens) (Q16816 whole entry, looked up, canonical isoform): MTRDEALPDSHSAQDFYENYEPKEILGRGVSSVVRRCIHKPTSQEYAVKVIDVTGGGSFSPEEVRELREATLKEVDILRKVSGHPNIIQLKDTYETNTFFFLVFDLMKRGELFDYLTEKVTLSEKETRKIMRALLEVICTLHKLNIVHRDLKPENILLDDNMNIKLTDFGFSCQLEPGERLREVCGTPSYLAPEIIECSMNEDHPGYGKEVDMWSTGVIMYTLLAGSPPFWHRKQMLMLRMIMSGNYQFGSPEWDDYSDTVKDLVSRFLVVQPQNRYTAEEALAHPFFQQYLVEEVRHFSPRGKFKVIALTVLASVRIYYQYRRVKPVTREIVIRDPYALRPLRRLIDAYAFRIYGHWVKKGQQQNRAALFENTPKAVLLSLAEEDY

[5] = molecular target: Mitogen-activated protein kinase kinase kinase 9 (Homo sapiens) (UniProt P80192); assay: Inhibition of human recombinant MLK1 at 500 nM in presence of ATP by radiometric assay relative to control
[6] = molecular target: Tyrosine-protein kinase BTK (Homo sapiens) (UniProt Q06187); assay: Inhibition of human recombinant BTK at 500 nM in presence of ATP by radiometric assay relative to control
Sequence of Tyrosine-protein kinase BTK (Homo sapiens) (Q06187 whole entry): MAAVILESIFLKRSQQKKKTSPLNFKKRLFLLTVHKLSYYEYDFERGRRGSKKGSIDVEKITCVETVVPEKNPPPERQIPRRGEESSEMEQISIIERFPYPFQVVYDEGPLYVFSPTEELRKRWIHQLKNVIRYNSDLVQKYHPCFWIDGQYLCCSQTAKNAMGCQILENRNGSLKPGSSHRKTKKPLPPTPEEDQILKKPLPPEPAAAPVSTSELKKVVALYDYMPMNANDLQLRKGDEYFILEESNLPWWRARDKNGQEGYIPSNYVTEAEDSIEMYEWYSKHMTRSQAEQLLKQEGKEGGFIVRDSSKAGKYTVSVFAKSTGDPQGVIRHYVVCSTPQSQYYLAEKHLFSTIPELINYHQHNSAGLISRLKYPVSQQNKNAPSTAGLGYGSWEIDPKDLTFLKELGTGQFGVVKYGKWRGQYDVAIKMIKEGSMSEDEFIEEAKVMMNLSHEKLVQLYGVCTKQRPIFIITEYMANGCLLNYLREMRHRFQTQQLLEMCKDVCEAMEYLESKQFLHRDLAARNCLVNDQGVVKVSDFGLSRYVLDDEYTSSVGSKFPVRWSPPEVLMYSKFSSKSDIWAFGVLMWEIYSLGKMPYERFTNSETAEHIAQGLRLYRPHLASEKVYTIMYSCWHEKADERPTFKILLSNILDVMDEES

[7] = molecular target: Tyrosine-protein kinase receptor UFO (Homo sapiens) (UniProt P30530); assay: Inhibition of human recombinant AXL at 15 nM related to control ULK1
Sequence of Tyrosine-protein kinase receptor UFO (Homo sapiens) (P30530 whole entry): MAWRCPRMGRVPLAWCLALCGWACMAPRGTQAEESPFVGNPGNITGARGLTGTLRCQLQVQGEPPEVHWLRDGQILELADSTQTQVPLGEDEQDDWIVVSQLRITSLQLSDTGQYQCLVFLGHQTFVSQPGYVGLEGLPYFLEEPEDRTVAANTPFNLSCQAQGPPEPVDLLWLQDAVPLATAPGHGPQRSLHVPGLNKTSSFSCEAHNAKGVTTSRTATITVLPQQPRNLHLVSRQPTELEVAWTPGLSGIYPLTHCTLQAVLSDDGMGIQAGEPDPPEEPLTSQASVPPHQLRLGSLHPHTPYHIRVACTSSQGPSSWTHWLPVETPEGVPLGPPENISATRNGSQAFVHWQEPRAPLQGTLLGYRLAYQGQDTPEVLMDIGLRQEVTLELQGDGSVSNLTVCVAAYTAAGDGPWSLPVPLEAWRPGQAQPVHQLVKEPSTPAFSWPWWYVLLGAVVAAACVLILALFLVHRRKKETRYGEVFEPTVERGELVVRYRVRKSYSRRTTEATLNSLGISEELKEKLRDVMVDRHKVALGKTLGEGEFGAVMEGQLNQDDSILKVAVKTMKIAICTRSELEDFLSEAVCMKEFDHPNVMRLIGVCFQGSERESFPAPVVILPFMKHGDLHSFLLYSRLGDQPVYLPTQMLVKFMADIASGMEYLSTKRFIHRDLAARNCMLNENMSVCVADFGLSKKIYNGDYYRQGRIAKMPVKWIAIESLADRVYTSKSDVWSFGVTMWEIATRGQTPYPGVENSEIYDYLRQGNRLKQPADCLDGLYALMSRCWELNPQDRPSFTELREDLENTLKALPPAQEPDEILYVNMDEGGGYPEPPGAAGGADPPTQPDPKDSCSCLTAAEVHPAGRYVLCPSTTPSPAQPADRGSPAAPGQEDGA
Outline: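 Panel of 327 recombinant human kinases, each assayed in vitro by radiometric activity assay in duplicate at a single inhibitor concentration per compound, chosen with reference to its ULK1 inhibition. Activity remaining was expressed as percent of vehicle control, and percent inhibition was calculated as 100 minus percent activity remaining.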

[8] = molecular target: T2, Testis-specific serine/threonine-protein kinase 1 (Homo sapiens) (UniProt Q9BXA7); assay: Inhibition of human recombinant TSSK1 at 15 nM in presence of ATP by radiometric assay relative to control
T2 sequence (whole entry): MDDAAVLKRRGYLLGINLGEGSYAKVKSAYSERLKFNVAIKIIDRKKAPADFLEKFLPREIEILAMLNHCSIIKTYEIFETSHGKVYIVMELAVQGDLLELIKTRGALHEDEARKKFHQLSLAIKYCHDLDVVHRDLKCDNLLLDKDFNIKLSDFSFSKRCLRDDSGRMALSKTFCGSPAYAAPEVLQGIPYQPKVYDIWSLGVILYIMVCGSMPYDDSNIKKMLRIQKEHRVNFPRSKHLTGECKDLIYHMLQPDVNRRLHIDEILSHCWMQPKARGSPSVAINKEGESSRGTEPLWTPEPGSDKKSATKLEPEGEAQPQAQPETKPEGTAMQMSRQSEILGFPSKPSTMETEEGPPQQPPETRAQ

[9] = molecular target: cAMP-dependent protein kinase catalytic subunit beta (Homo sapiens) (UniProt P22694); assay: Inhibition of human recombinant PKACbeta at 15 nM in presence of ATP by radiometric assay relative to control
[10] = molecular target: T3, Serine/threonine-protein kinase NLK (Homo sapiens) (UniProt Q9UBE8); assay: Inhibition of human recombinant NLK at 15 nM in presence of ATP by radiometric assay relative to control
T3 sequence (whole entry): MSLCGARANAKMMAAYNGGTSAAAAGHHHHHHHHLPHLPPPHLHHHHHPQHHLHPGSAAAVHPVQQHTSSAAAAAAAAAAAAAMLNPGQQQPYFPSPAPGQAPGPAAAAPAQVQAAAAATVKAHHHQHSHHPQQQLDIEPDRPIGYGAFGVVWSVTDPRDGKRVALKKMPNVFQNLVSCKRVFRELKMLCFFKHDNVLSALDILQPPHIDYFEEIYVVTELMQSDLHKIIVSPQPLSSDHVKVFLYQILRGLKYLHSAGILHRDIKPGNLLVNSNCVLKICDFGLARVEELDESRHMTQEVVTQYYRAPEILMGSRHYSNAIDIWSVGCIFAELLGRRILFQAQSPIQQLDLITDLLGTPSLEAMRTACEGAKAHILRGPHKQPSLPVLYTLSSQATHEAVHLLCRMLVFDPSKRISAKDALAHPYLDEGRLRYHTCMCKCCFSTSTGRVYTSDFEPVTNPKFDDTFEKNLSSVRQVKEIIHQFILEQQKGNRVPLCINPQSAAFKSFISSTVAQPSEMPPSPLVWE

[11] = molecular target: Leucine-rich repeat serine/threonine-protein kinase 2 (Homo sapiens) (UniProt Q5S007); assay: Inhibition of human recombinant LRRK2 at 40 nM in presence of ATP by radiometric assay relative to control
[12] = molecular target: Serine/threonine-protein kinase 35 (Homo sapiens) (UniProt Q8TDR2); assay: Inhibition of human recombinant CLIK1 at 40 nM related to control ULK1
Sequence of Serine/threonine-protein kinase 35 (Homo sapiens) (Q8TDR2 whole entry): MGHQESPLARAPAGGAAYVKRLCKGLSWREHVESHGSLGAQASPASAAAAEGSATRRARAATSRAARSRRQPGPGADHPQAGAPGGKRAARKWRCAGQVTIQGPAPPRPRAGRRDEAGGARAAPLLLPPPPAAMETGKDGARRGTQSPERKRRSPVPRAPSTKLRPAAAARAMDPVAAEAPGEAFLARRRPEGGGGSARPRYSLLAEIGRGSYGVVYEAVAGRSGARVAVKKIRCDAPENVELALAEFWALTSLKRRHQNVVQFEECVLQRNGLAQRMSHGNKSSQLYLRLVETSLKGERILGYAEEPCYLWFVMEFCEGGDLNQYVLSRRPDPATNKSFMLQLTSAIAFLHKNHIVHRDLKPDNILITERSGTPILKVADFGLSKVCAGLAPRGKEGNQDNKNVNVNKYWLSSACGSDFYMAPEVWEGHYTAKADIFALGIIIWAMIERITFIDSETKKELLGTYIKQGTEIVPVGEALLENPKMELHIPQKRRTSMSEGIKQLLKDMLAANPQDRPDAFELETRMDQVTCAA

[13] = molecular target: cAMP-dependent protein kinase catalytic subunit beta (Homo sapiens) (UniProt P22694); assay: Inhibition of human recombinant PKACbeta at 40 nM related to control ULK1

- inhibition [1]: 0%
- inhibition [2]: 2%
- fold change (FC) (Homo sapiens): 0
- inhibition [3]: 0%
- fold change (FC) [4]: 0.31
- inhibition [5]: 87%
- inhibition [6]: 0%
Compound: CNC(=O)c1ccccc1Oc1nc(Nc2cc(OC)c(OC)c(OC)c2)ncc1Br

- fold change (FC) [7]: 0.13
- inhibition [8]: 23%
- inhibition [9]: 0%
- inhibition [10]: 9%
Compound: CC(C)[C@H](NC(=O)c1cc(-c2cnn3cc(-c4ccc(OCCN5CCCCC5)cc4)cnc23)cs1)C(F)(F)F

- inhibition [11]: 3%
- fold change (FC) [12]: 0.01
- fold change (FC) [13]: 0
Compound: O=C(N[C@@H](C1CC1)C(F)(F)F)c1cc(-c2cnn3cc(-c4ccc(F)cc4)cnc23)cs1
